Values belong to the compound of their own block, whether it stands above or below them.
Columns and labels:
Rattus norvegicus [1] = experiment: Inhibition of cholesterol biosynthesis in meal fed Wistar rat liver assessed as sodium [1-14C]acetate incorporation at 188 mg/kg/day administered through diet for 7 days measured 1 hr after labeled acetate challenge by liquid scintillation spectrometry (reference value: 41.3 +/- 3.2 x 10^-3 dpm); format: functional
Rattus norvegicus [2] = experiment: Increase in liver weight in Wistar rat at 766 umol/kg/day administered through diet for 10 days; format: ADME, organism-based; details: in vivo, po, 240 h
Rattus norvegicus [3] = experiment: Hypolipidemic activity in Wistar rat assessed as reduction in plasma triglyceride level at 766 umol/kg/day administered through diet for 10 days; format: functional; details: 240 h
Rattus norvegicus [4] = experiment: Hypolipidemic activity in Wistar rat assessed as reduction in plasma triglyceride level at 304 umol/kg/day administered through diet for 10 days; format: functional; details: 240 h
Outline: (§1)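 Young male Wistar rats, 170-190 g initial weight, six per group, fed drug mixed thoroughly into Purina Lab Chow ad libitum for the stated days; daily dose calculated from food consumption and body weight. Bled by cardiac puncture at end; plasma cholesterol and triglycerides by automated procedures, expressed as percent reduction versus simultaneous untreated controls; Student's t test.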

Rattus norvegicus [5] = experiment: Increase in liver weight in Wistar rat at 1693 umol/kg/day administered through diet for 10 days; format: ADME, organism-based; details: in vivo, po, 240 h
Rattus norvegicus [6] = experiment: Inhibition of cholesterol biosynthesis in Ad Lib fed Wistar rat liver assessed as sodium [1-14C]acetate incorporation at 261 mg/kg/day administered through diet for 7 days measured 1 hr after labeled acetate challenge by liquid scintillation spectrometry (reference value: 12.7 +/- 2.6 x 10^-3 dpm); format: functional
Rattus norvegicus [7] = experiment: Increase in liver weight in Wistar rat at 119 umol/kg/day administered through diet for 10 days; format: ADME, organism-based; details: in vivo, po, 240 h
Rattus norvegicus [8] = experiment: Hypolipidemic activity in Wistar rat assessed as reduction in plasma triglyceride level at 119 umol/kg/day administered through diet for 10 days; format: functional; details: 240 h; outline: as §1
Rattus norvegicus [9] = experiment: Hypolipidemic activity in Wistar rat assessed as reduction in plasma triglyceride level at 1693 umol/kg/day administered through diet for 10 days; format: functional; details: 240 h; outline: as §1
Rattus norvegicus [10] = experiment: Increase in liver weight in Wistar rat at 304 umol/kg/day administered through diet for 10 days; format: ADME, organism-based; details: in vivo, po, 240 h
Rattus norvegicus [11] = experiment: Hypolipidemic activity in Wistar rat assessed as reduction in plasma cholesterol level at 766 umol/kg/day administered through diet for 10 days; format: functional; details: 240 h
Outline: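 Young male Wistar rats (initial weight 170-190 g), groups of six, fed compound mixed into Purina Lab Chow ad libitum for 4 or 10 days; daily dose calculated from food consumption and body weight. Bled by cardiac puncture; plasma cholesterol and triglycerides by automated procedures; percent reduction versus simultaneous untreated controls, Student's t test.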

Rattus norvegicus [12] = experiment: Inhibition of fatty acid biosynthesis in meal fed Wistar rat liver assessed as sodium [1-14C]acetate incorporation at 188 mg/kg/day administered through diet for 7 days measured 1 hr after labeled acetate challenge by liquid scintillation spectrometry (reference value: 182 +/- 22 x 10^-3 dpm); format: functional
Rattus norvegicus [13] = experiment: Hypolipidemic activity in Wistar rat assessed as reduction in plasma cholesterol level at 119 umol/kg/day administered through diet for 10 days; format: functional; details: 240 h
Outline: (§2)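 Young male Wistar rats, 170-190 g at start, in groups of six, given compound mixed into Purina Lab Chow ad libitum for 4 or 10 days as stated. Daily dose was calculated from food consumption and body weight. Plasma was taken by cardiac puncture at the end and cholesterol measured by automated procedure. Results are % reduction versus a concurrent untreated control group, with Student's t test.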

Rattus norvegicus [14] = experiment: Hypolipidemic activity in Wistar rat assessed as reduction in plasma cholesterol level at 1693 umol/kg/day administered through diet for 10 days; format: functional; details: 240 h; outline: as §2
Rattus norvegicus [15] = experiment: Hypolipidemic activity in Wistar rat assessed as reduction in plasma cholesterol level at 304 umol/kg/day administered through diet for 10 days; format: functional; details: 240 h; outline: as §2
Rattus norvegicus [16] = experiment: Inhibition of fatty acid biosynthesis in Ad Lib fed Wistar rat liver assessed as sodium [1-14C]acetate incorporation at 261 mg/kg/day administered through diet for 7 days measured 1 hr after labeled acetate challenge by liquid scintillation spectrometry (reference value: 27.2 +/- 4.8 x 10^-3 dpm); format: functional
Rattus norvegicus [17] = experiment: Hypolipidemic activity in Wistar rat assessed as reduction in plasma triglyceride level at 398 umol/kg/day administered through diet for 10 days; format: functional; details: 240 h
Outline: (§3)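 Young male Wistar rats (170-190 g initial weight), groups of six, fed test compound mixed into Purina Lab Chow ad libitum; daily dose calculated from food consumption and body weight. Bled by cardiac puncture at end of treatment; plasma triglycerides measured by automated procedure. Results given as percent reduction versus a simultaneous untreated control group, with significance by Student's t test.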

Rattus norvegicus [18] = experiment: Increase in liver weight in Wistar rat at 204 umol/kg/day administered through diet for 10 days; format: ADME, organism-based; details: in vivo, po, 240 h
Rattus norvegicus [19] = experiment: Hypolipidemic activity in Wistar rat assessed as reduction in plasma triglyceride level at 204 umol/kg/day administered through diet for 10 days; format: functional; details: 240 h; outline: as §1
Rattus norvegicus [20] = experiment: Increase in liver weight in Wistar rat at 398 umol/kg/day administered through diet for 10 days; format: ADME, organism-based; details: in vivo, po, 240 h
Rattus norvegicus [21] = experiment: Increase in cholesterol level in Wistar rat liver at 204 umol/kg/day administered through diet for 10 days; format: ADME, organism-based; details: in vivo, po, 240 h
Rattus norvegicus [22] = experiment: Increase in liver weight in Wistar rat at 385 umol/kg/day administered through diet for 10 days; format: ADME, organism-based; details: in vivo, po, 240 h
Rattus norvegicus [23] = experiment: Increase in cholesterol level in Wistar rat liver at 398 umol/kg/day administered through diet for 10 days; format: ADME, organism-based; details: in vivo, po, 240 h
Rattus norvegicus [24] = experiment: Increase in cholesterol level in Wistar rat liver at 385 umol/kg/day administered through diet for 10 days; format: ADME, organism-based; details: in vivo, po, 240 h
Rattus norvegicus [25] = experiment: Hypolipidemic activity in Wistar rat assessed as reduction in plasma cholesterol level at 398 umol/kg/day administered through diet for 10 days; format: functional; details: 240 h; outline: as §2
Rattus norvegicus [26] = experiment: Hypolipidemic activity in Wistar rat assessed as reduction in plasma triglyceride level at 385 umol/kg/day administered through diet for 10 days; format: functional; details: 240 h; outline: as §3
Rattus norvegicus [27] = experiment: Hypolipidemic activity in Wistar rat assessed as reduction in plasma cholesterol level at 204 umol/kg/day administered through diet for 10 days; format: functional; details: 240 h; outline: as §2
Rattus norvegicus [28] = experiment: Hypolipidemic activity in Wistar rat assessed as reduction in plasma cholesterol level at 385 umol/kg/day administered through diet for 10 days; format: functional; details: 240 h; outline: as §2

Activity (Rattus norvegicus [2]): 22%
Activity (Rattus norvegicus [5]): 50%
Activity (Rattus norvegicus [7]): 0%
Activity (Rattus norvegicus [10]): 2%
SMILES: CCOC(=O)C(C)(C)Oc1ccc(Cl)cc1 [CLOFIBRATE]
Activity (Rattus norvegicus [1]): 43300 dpm
inhibition in vivo at 766 µmol/kg (Rattus norvegicus [3]): 66%
inhibition in vivo at 304 µmol/kg (Rattus norvegicus [4]): 48%
Activity (Rattus norvegicus [6]): 4100 dpm
inhibition in vivo at 119 µmol/kg (Rattus norvegicus [8]): 30%
inhibition in vivo at 1693 µmol/kg (Rattus norvegicus [9]): 78%
inhibition in vivo at 766 µmol/kg (Rattus norvegicus [11]): 36%
Activity (Rattus norvegicus [12]): 205000 dpm
inhibition in vivo at 119 µmol/kg (Rattus norvegicus [13]): 9%
inhibition in vivo at 1693 µmol/kg (Rattus norvegicus [14]): 41%
inhibition in vivo at 304 µmol/kg (Rattus norvegicus [15]): 18%
Activity (Rattus norvegicus [16]): 50000 dpm

Activity (Rattus norvegicus [18]): 10%
Activity (Rattus norvegicus [20]): 12%
Activity (Rattus norvegicus [21]): 0%
Activity (Rattus norvegicus [22]): 5%
Activity (Rattus norvegicus [23]): 2%
Activity (Rattus norvegicus [24]): 1%
SMILES: CCCCCCCCCCCCCCCCOc1ccc(C(=O)OC)cc1
inhibition in vivo at 398 µmol/kg (Rattus norvegicus [17]): 40%
inhibition in vivo at 204 µmol/kg (Rattus norvegicus [19]): 23%
inhibition in vivo at 398 µmol/kg (Rattus norvegicus [25]): 14%
inhibition in vivo at 385 µmol/kg (Rattus norvegicus [26]): 63%
inhibition in vivo at 204 µmol/kg (Rattus norvegicus [27]): 0%
inhibition in vivo at 385 µmol/kg (Rattus norvegicus [28]): 20%
